Assay results: ChEMBL document CHEMBL4513216, “Probing the Open Global Health Chemical Diversity Library for Multistage-Active Starting Points for Next-Generation Antimalarials” (ACS Infect Dis, 2020)

Experiment: Toxicity liver stage against HepG2, at 10uM
Format: cell-based
Design: test concentration 10 uM, cell line HepG2-A16-CD81EGFP
Conditions: human, HepG2-A16-CD81EGFP cells; read-out: INHIBITION
Outline: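 Uninfected HepG2-A16-CD81EGFP cells, 3 × 10^3 per well, 1536-well, plated on prespotted compound at 10 μM final, parasite-free screening media added to match infected plates; puromycin 10 μM positive, DMSO 0.5% negative; run in parallel with 48 h PbLuc assay at 37 °C, 5% CO2; viability by CellTiter-Glo luminescence, normalized to controls.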

Structure (SMILES)	cytotoxicity at 10 µM [%]
CCc1ccc(CN2C[C@@H](C(=O)O)[C@H](c3ccccc3OC)C2)o1	-13.9
COc1ccc(CN2CCOC[C@H](Oc3cccnc3)C2)cc1	-4.03
CCN1CC2(CCC1=O)CCN(CCOc1ccc(F)cc1)CC2	4.19
Cc1ccc(C(=O)N2CCc3nc4c(C)csc4c(=O)n3CC2)cn1	-7.33
CNC(=O)[C@H]1C[C@H]2CN(C(=O)NCCc3ccccc3)C[C@@H]1O2	2.89
COc1cccc(OCCNCc2ccccc2)c1	10.7
CSc1ccc(C(C)NC(=O)c2cc(C)on2)cc1 (stereo not given)	6.01
C=Cn1cc(CN2CCC(c3ncc(Cl)cc3S(C)(=O)=O)CC2)c(C)n1	7.38
CCN(C(=O)NCCc1ccccc1Cl)C(C)CS(C)(=O)=O (stereo not given)	8.83
Cc1noc(C)c1C(C)NC(=O)N1CCCN(C(=O)c2ccsc2)CC1 (stereo not given)	-0.77
CN(C)Cc1ccnc(NS(=O)(=O)Cc2cccc(F)c2)c1	1.76
Cc1n[nH]c(C)c1NC(=O)NCc1ccccn1	1.85
CN(C)S(=O)(=O)c1ccc(CNC(=O)c2cn3c(n2)CNCC3)cc1	16.9
O=C1CCC2(CCCN(c3ncc(F)cn3)CC2)N1CC1CC1 (stereo not given)	-0.291
Cn1c(Cn2ccnc2)nnc1C1CCN(C(=O)c2cccnc2)CC1	-96.4
COc1ccc(C2CCCN2C(=O)NCCCn2cccn2)cc1 (stereo not given)	7.53
Cc1nn(C)c2c(N3CCC(C)CC3)nc(C3CC3)nc12	7.59
CC(=O)N1CCN(c2cc(C3CN(C(C)=O)CCO3)nc(C)n2)CC1 (stereo not given)	-22.8
CCOc1ccc(C(=O)N2Cc3cnc(CC)nc3C2)o1	3.34
CNS(=O)(=O)CCCNC(C)(C)c1nc(C)cs1	11.1
COCC1CC2(CCN(Cc3nccn3C)CC2)CN1c1ncccn1 (stereo not given)	5.1
Cc1ccc2[nH]c(CN(C)Cc3ccccc3C(=O)O)nc2c1	7.01
Cc1cccc(NC(=O)[C@@H]2CCCN2Cc2nc(C)c(C)o2)n1	-4.34

Structure (SMILES)	cytotoxicity at 10 µM [%]
CC1CCN(C)c2ccccc2N1C(=O)c1ccc(=O)n(C)c1 (stereo not given)	-0.117
CC(=O)N1CCC(C(=O)N2CCOC(CC3CCCCC3)C2)CC1 (stereo not given)	-13.7
Cc1nc(O)c2c(n1)CCN(Cc1cc(C)sc1C)CC2	-9
CC(C(=O)NN1CCOCC1)n1nc(C(F)(F)F)c(Cl)c1C1CC1 (stereo not given)	-0.37
CCn1cnnc1CNC(=O)N1CCN(c2nc(C)c(C)s2)CC1	-9.62
CC(C)CN1CC[C@@H]2[C@@H]1CCN2S(=O)(=O)c1cccs1	2.61
CCS(=O)(=O)NCCCNC(=O)N(C)C(C)c1ccccn1 (stereo not given)	7.31
COC(=O)C(C)NCc1ccc2[nH]c(C)c(C)c2c1 (stereo not given)	2.4
COc1c(CNCc2ccc(C(=O)N3CCCC3)cc2)c(C)nn1C	-3.23
CCC(C)NS(=O)(=O)c1ccc(C(=O)NC2(C#N)CCC2)cc1 (stereo not given)	-7.79
CCn1nccc1CNC(=O)NC1CCCCC1	-27.5
Cn1nc(C(=O)NN2CCOCC2)c(Cl)c1C(F)(F)F	2.99
Cn1cc2ncn(CCNc3cccnc3)c(=O)c2n1	2.52
O=S(=O)(c1cccnc1)N1CCN(CC(O)c2ccccc2)CC1 (stereo not given)	0.871
COCC1CN(C(=O)COc2ccccc2)Cc2ncn(C)c21 (stereo not given)	0.104
Cc1cc(C)n(CCC(=O)N2CCCCC2c2nccs2)n1 (stereo not given)	10.3
CC(C)(C(=O)NCC(N)=O)c1ccccc1F	-5.33
O=C1N(Cc2ccc(F)cc2)CCCC12CCN(C1CCSCC1)C2 (stereo not given)	1.77
COCC(C)NC(=O)Nc1cc(-c2ccccc2C)nn1CCO (stereo not given)	-14.3
CCS(=O)(=O)N1CC[C@@H]2[C@H](CC1)N(Cc1cccc(C)n1)CCS2(=O)=O	-3.98
O=c1[nH]cc(N2CCOCC2)c(=O)[nH]1	6.36
CC(C)CCc1noc(C[S+]([O-])CC(=O)NCc2ccccc2)n1 (stereo not given)	5.28
